High-throughput results as filed in PubChem.
Shown are actives, neighbours in structure and some others; about 2.9% of the full set was active somewhere.
CAL PDZ FP-1: inhibitors of human CAL PDZ peptide binding | inhibition, % at 24.9 µM | 0.92% of 300,000 active | Q9HD26 | AID 602252 | purified CAL PDZ, TMR-peptide fluorescence polarization, 1 h;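 active means mean inhibition of at least 30% with at least half of replicates also reaching 30%; inconclusive means no clear call, values can overlap the other calls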;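 further: 0% = DMSO neutral control and 100% = excess unlabeled competitor peptide PRC23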
CAL PDZ FP-2: blocks peptide binding to human CAL PDZ domain; purified CAL PDZ, TMR-peptide fluorescence polarization, 1 h; inhibition, % at 20 µM; 0.02% of 330,000 active; AID 504414;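 active means highest replicate inhibition of at least 40%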;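 further: plate controls were DMSO neutral control wells for no effect and unlabeled competitor peptide control wells for full effect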
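Assay system – tagged CAL PDZ protein CerCALP, purified · Timing – 1 h at RT · Compound – single point, 20 µM · Measured by – fluorescence polarization from S- and P-plane intensities, G-factor corrected · Evaluation – inhibition from polarization loss · Probe or stimulus – TMR reporter peptide T*-PRC34 · Buffer or medium – pH 7.4 phosphate-saline buffer, reducing agent, detergent, IgG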
ERAP1 inh: inhibitors of human ERAP1 aminopeptidase; recombinant ERAP1, Leu-AMC fluorescence, 60 min; inhibition, % at 10.7 µM; 0.15% of 340,000 active; AID 652197;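 active means mean replicate inhibition of at least 30%, or all replicates individually reaching that 30% level; inactive means mean below 30% and not every replicate reaching it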;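 further: 0% = neutral control wells and 100% = L-leucinethiol positive control wells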
DENV2 CPE: protects cells from dengue virus 2 cytopathic effect | DENV2-infected cells, cytopathic effect rescue, plate reader | 1.7% of 350,000 active | CPE inhibition, % at 9.99 µM; in the data active means CPE inhibition above about 20%, passing the limit was not always enough; inconclusive means no clear call, values can overlap the other calls; tested in BHK-21 cells;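 further: 0% = median of neutral control wells and 100% = median of positive control wells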
S100A4 inh HTS: inhibitors of human S100A4 binding to myosin IIA peptide; P26447; S100A4/TAMRA-MyoIIA peptide fluorescence polarization; inhibition, % at 10.7 µM; 0.14% of 360,000 active; AID 652163;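 active means mean inhibition of at least 70% across replicates, with every replicate also reaching that level; inconclusive means mean inhibition reaches 70% but some replicates fall short; inactive means mean inhibition below 70%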
Target sequence (P26447 whole entry, looked up): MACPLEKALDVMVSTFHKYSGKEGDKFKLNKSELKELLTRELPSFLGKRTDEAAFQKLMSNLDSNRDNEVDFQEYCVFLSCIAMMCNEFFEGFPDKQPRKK
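Material: human S100A4 monomer with TAMRA-labelled myosin IIA peptide; buffer or medium: HEPES pH 7.2 with CaCl2, KCl, NaCl, DTT, Triton; compound dosing: one concentration per compound; schedule: 5 min incubation before reading; benchmarks: neutral control DMSO, positive control TFP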
SIRT5 block: inhibitors of human sirtuin-5 desuccinylase; Q9NXA8; 1.1% of 330,000 active; Purified SirT5, succinyl-peptide AMC, trypsin-coupled fluorescence; inhibition, % at 15 µM; in the data active means inhibition above about 15%; inconclusive means no clear call, values can overlap the other calls
Target sequence (Q9NXA8 whole entry, looked up): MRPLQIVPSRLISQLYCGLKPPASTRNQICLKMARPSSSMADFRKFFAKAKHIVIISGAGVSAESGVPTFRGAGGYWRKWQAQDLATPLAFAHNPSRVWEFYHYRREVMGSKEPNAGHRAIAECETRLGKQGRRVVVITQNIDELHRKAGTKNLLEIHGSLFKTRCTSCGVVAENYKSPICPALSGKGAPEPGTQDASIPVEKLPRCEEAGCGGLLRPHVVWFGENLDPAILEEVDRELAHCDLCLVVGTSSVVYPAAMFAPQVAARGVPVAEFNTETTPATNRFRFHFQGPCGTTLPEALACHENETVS
Numbers without * were called inactive; ? = inconclusive; . = no result given; ! = not confirmed by another sample.

SMILES	CAL PDZ FP-1	CAL PDZ FP-2	ERAP1 inh	DENV2 CPE	S100A4 inh HTS	SIRT5 block
CN1C(=O)c2cc(NC(=O)NCc3ccccc3)ccc2OC[C@H]2O[C@H](CC(=O)NCC3CCCCC3)CC[C@H]21	.	.	2	98*	7	0
COc1ccc([C@@H](OC(=O)Nc2ccc(SC)cc2)[C@@H](CCO)OC)cc1O	.	.	-1	-8	64	0
CCSS(=O)(=O)c1cccc2cccnc12	-5	-1	96*	0	-4	0
O=C(C[C@H]1CC[C@H](NC(=O)c2ccc3c(c2)OCO3)[C@@H](CO)O1)NCc1ccc(Cl)cc1	.	.	-2	-4	36	0
C[C@H](CO)N1C[C@H](C)[C@@H](CN(C)S(=O)(=O)c2cn(C)cn2)Oc2ccc(NC(=O)Nc3cccc4ccccc34)cc2CC1=O	.	.	1	86*	-3	6
COc1cccc(OC)c1C(=O)NCCOc1cc(C)cc(C)c1	-5	0	1	-5	0	-3
CCC(NC(=O)NCc1ccccc1)(C(F)(F)F)C(F)(F)F	0	-1	-2	-10	2	30*
Cc1nc2ccccc2c2oc(C(=O)NCCN3CCN(C)CC3)cc12	.	0	-2	22*	-1	.
C[C@@H]1CN([C@H](C)CO)C(=O)Cc2cc(NC(=O)Cc3ccccc3)ccc2O[C@@H]1CN(C)C(=O)Nc1ccc2c(c1)OCO2	.	.	-1	28*	-4	-2
CCNC(=O)[C@@H]1[C@@H](CO)[C@@H]2Cn3c(ccc(-c4ccc(F)cc4)c3=O)[C@@H]2N1Cc1cc(F)ccc1F	.	.	0	-3	9	6
C[C@@H]1CN([C@H](C)CO)C(=O)c2cc(NS(=O)(=O)c3ccc(Cl)cc3)ccc2O[C@H]1CN(C)Cc1ccccc1	.	.	0	-2	21	4
CO[C@@H]1CN(C)C(=O)c2ccc(NC(=O)Nc3c(C)noc3C)cc2OC[C@H](C)N(CCC(F)(F)F)C[C@H]1C	.	.	-1	37*	-24	4
Cc1ccc(S(=O)(=O)Nc2ccc3c(c2)nc(CCN2CCCCC2)n3C)cc1	-2	1	0	3	-4	1
CCC(=O)N[C@@H]1C=C[C@H](CC(=O)NCCN2CCCCC2)O[C@@H]1CO	.	.	3	3	-1	-13
CN(C)c1ccc(N=Nc2ccc(S(N)(=O)=O)cc2)cc1	44*	-1	-1	?	-1	1
O=C1CN(S(=O)(=O)Cc2ccccc2)C[C@@H]2[C@H](c3ccc(C#Cc4cccc(F)c4)cc3)[C@H](CO)N12	.	.	1	-5	3	17*
O=C(COc1ccc(Cc2ccccc2)cc1)c1ccc(F)cc1	-6	0	-1	11	-1	16*
O=[N+]([O-])c1ccc(-c2nc(Nc3cccc(O)c3)c3ccccc3n2)cc1	78*	.	-7	2	27	-2
C[C@@H]1CN([C@H](C)CO)C(=O)Cc2cc(NS(=O)(=O)c3ccccc3)ccc2O[C@H]1CN(C)CC1CC1	.	.	0	8	14	-1
C[C@@H]1CCCCO[C@H](CN(C)C(=O)Nc2cccc3ccccc23)[C@@H](C)CN([C@@H](C)CO)C(=O)c2cc(NS(=O)(=O)c3ccccc3)ccc2O1	.	.	3	34*	5	15*
C[C@@H]1CN([C@H](C)CO)C(=O)c2cc(NC(=O)C3CCCCC3)ccc2O[C@@H]1CN(C)S(C)(=O)=O	.	.	3	24*	-14	-2
COC1OC2COC(c3ccccc3)OC2C2OC12 (centres undefined)	144*	-1	4	7	1	.
CCN1C(=NCCCCO)N[C@@H](c2cccc(C(F)(F)F)c2)C(C(=O)OC)=C1C	-3	-1	0	33*	0	.
Cc1ccc(S(=O)(=O)N[C@H](C(=O)OCC(=O)NC(=O)C2CCCCC2)C(C)C)cc1	154*	-1	0	?	1	.
COC(=O)c1cccc(Cn2nc(C)c([N+](=O)[O-])c2C)c1	-6	-1	7	12	18	15*
SMILES	CAL PDZ FP-1	CAL PDZ FP-2	ERAP1 inh	DENV2 CPE	S100A4 inh HTS	SIRT5 block
O=C(O)CN1C(=O)/C(=C\c2ccccc2OCc2ccc(F)cc2)SC1=S	-5	-4	32*	-7	-1	5
COc1ccc(OC)c(-c2nnc3n2N=C(c2ccc(OC)c(OC4CCCC4)c2)CS3)c1	6	-1	1	-8	-26	-1
COc1ccc(S(=O)(=O)Nc2cccc3c2O[C@@H](CN(C)S(C)(=O)=O)[C@@H](C)CN([C@@H](C)CO)C3=O)cc1	.	.	-1	120*	-3	2
CC(C)c1cn(CC[C@H]2CC[C@@H](NC(=O)C3CCOCC3)[C@H](CO)O2)nn1	.	.	0	2	-3	-2
C[C@H](CO)N1C[C@H](C)[C@H](CN(C)CC2CCCCC2)Oc2ccc(NC(=O)CCCN(C)C)cc2CC1=O	.	.	-1	8	3	-7
COCC(=O)N1CC2(C1)[C@@H](c1ccc(-c3ccc(F)cc3)cc1)[C@@H](CO)N2C(C)=O	.	.	2	-8	4	0
O=C(C[C@@H]1CC[C@H]2[C@@H](COC[C@@H](O)CN2Cc2cccc(Cl)c2)O1)NCC1CCCCC1	.	.	1	4	-4	1
C[C@@H]1CN([C@H](C)CO)C(=O)c2cc(NC(=O)CCC(F)(F)F)ccc2O[C@@H](C)CCCCO[C@@H]1CN(C)C(=O)CCC(F)(F)F	.	.	0	-11	-5	0
CCOP(=O)(OCC)c1ccc2c(c1)C(=O)c1ccccc1CC2	-1	1	2	46*	2	.
CN(C)S(=O)(=O)c1cccc(C(=O)Nc2ccccc2C(=O)NC2CC2)c1	-4	-1	0	54*	1	-6
CCCCNC(=S)NNC(=O)c1ccc2c(c1)OCO2	-2	0	2	142*	2	.
Cc1ccc(O)c(C(=O)C=Cc2ccccc2)c1	-5	-1	-6	7	-1	1
C[C@@H]1CCCCO[C@@H](CN(C)S(=O)(=O)c2cn(C)cn2)[C@@H](C)CN([C@@H](C)CO)C(=O)c2cc(NS(=O)(=O)c3cn(C)cn3)ccc2O1	.	.	3	1	3	-1
CCOC(=O)C1(Cc2ccccc2)CCCN(C(=O)c2ccc(-n3ccnc3)cc2)C1 (centres undefined)	38*	-2	-2	-6	2	0
O=C(C1CCCCC1)N1CC2(C1)[C@H](c1ccccc1)[C@H](CO)N2Cc1cncnc1	.	.	-1	40*	-15	3
C[C@H](CO)N1C[C@H](C)[C@@H](CN(C)C(=O)Nc2cccc3ccccc23)Oc2ccc(N(C)C)cc2C1=O	.	.	-1	34*	-5	-1
CN(C)CC(=O)Nc1ccc2c(c1)[C@@H]1C[C@H](CC(=O)NC3CCCCC3)O[C@H](CO)[C@@H]1O2	.	.	0	-1	4	-3
O=C(NCc1nc2ccccc2[nH]1)C1=C[C@H](C2CCCCC2)C[C@H](OCc2ccc(CO)cc2)O1	-1	0	-4	21*!	-2	7
